{"source": "paper PMC3159870", "about": "(European journal of nuclear medicine and molecular imaging, 2010)", "key": {"TSPO [1]": {"test_system": "TSPO", "assay": "in vitro affinity for TSPO in human brain tissue", "type": "binding", "settings": "PBR06 relative to PBR28"}, "TSPO [2]": {"target": "TSPO", "settings": "human brain tissue; cited from earlier work"}, "[3]": {"settings": "octanol/phosphate buffer, pH 7.4; cited from earlier work"}, "TSPO [4]": {"test_system": "TSPO", "type": "binding, human", "settings": "membranes of white blood cells"}, "TSPO [5]": {"test_system": "TSPO", "assay": "in vivo affinity ratio from slope of regression of regional VT/fP", "parameters": "species or system human", "settings": "VT/fP values in ten brain regions"}, "[6]": {"assay": "kinetics of radioligand in plasma and brain after bolus intravenous injection", "type": "in vivo, human"}, "[7]": {"settings": "radiation exposure; cited from earlier work"}, "TSPO [8]": {"test_system": "TSPO", "type": "in vivo, human", "method_in_brief": "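Eight healthy volunteers (2 women, 6 men; 32±11 y), each scanned once with each aryloxyanilide radioligand (18F: 170±26 MBq; 11C: 567±84 MBq; i.v. bolus). Dynamic PET on GE Advance. Radial arterial plasma parent separated by radio-HPLC gave the input function. VT fitted from the first 120 min, then divided by per-scan fP. Ten regions; mean ± SD; repeated-measures ANOVA.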"}, "TSPO [9]": {"test_system": "TSPO", "settings": "monkey brain; cited from earlier work"}, "plasma free fraction": {"assay": "plasma free fraction", "type": "in vitro ADME, human", "settings": "eight subjects"}, "[10]": {"settings": "mean of ten brain regions, eight subjects, 120 min data"}}, "note": "Where two headings read alike, the source gives them in different places."}
{"smiles": "COc1ccc(OC)c(CN(C(=O)CF)c2ccccc2Oc2ccccc2)c1", "note": "[PBR06]", "values": [{"measurement": "fold higher in vitro affinity than PBR28", "setting": "TSPO [1]", "result": 2.5, "unit": "fold"}, {"measurement": "Ki", "setting": "TSPO [2]", "result": 1, "unit": "nM"}]}
{"smiles": "COc1ccccc1CN(C(C)=O)c1cnccc1Oc1ccccc1", "note": "[PBR28]", "values": [{"measurement": "Ki", "setting": "TSPO [2]", "result": 2.5, "unit": "nM"}, {"measurement": "log D", "setting": "[3]", "result": 3.0}, {"measurement": "fold lower affinity in non-binders than in the majority (90%) of the population", "setting": "TSPO [4]", "result": "about 50 fold"}]}
{"smiles": "COc1ccc(OC)c(CN(C(=O)C[18F])c2ccccc2Oc2ccccc2)c1", "note": "[^18F-PBR06]", "values": [{"measurement": "95% confidence interval of slope (in vivo affinity ratio)", "setting": "TSPO [5]", "result": "0.89–1.84"}, {"measurement": "time of peak brain uptake of radioactivity", "setting": "[6]; human brain, after injection", "result": "≤ 5", "unit": "min"}, {"measurement": "time of peak plasma concentration of total parent radioligand", "setting": "[6]; human plasma, after injection", "result": "≤ 2", "unit": "min"}, {"measurement": "peak concentration of brain uptake", "setting": "[6]; mean of ten regions in eight subjects", "result": 1.2, "unit": "SUV"}, {"measurement": "peak concentration of brain uptake, range", "setting": "[6]; range, ten regions in eight subjects", "result": "1.0–1.6 SUV"}, {"measurement": "effective dose", "setting": "[7]", "result": 18.5, "unit": "µSv/MBq"}, {"measurement": "VT", "setting": "TSPO [8]; Anterior cingulate", "result": "2.05±0.42", "unit": "ml × cm^−3"}, {"measurement": "VT/fP", "setting": "TSPO [8]; Anterior cingulate", "result": "97.7±21.5", "unit": "ml × cm^−3"}, {"measurement": "VT", "setting": "TSPO [8]; Caudate", "result": "1.72±0.28", "unit": "ml × cm^−3"}, {"measurement": "VT/fP", "setting": "TSPO [8]; Caudate", "result": "83.2±20.3", "unit": "ml × cm^−3"}, {"measurement": "VT", "setting": "TSPO [8]; Cerebellum", "result": "2.26±0.61", "unit": "ml × cm^−3"}, {"measurement": "VT/fP", "setting": "TSPO [8]; Cerebellum", "result": "108.0±33.4", "unit": "ml × cm^−3"}, {"measurement": "VT", "setting": "TSPO [8]; Frontal cortex", "result": "2.10±0.40", "unit": "ml × cm^−3"}, {"measurement": "VT/fP", "setting": "TSPO [8]; Frontal cortex", "result": "100.3±22.6", "unit": "ml × cm^−3"}, {"measurement": "VT", "setting": "TSPO [8]; Medial temporal cortex", "result": "2.05±0.46", "unit": "ml × cm^−3"}, {"measurement": "VT/fP", "setting": "TSPO [8]; Medial temporal cortex", "result": "97.7±22.8", "unit": "ml × cm^−3"}, {"measurement": "VT", "setting": "TSPO [8]; Occipital cortex", "result": "2.17±0.40", "unit": "ml × cm^−3"}, {"measurement": "VT/fP", "setting": "TSPO [8]; Occipital cortex", "result": "104.0±24.3", "unit": "ml × cm^−3"}, {"measurement": "VT", "setting": "TSPO [8]; Parietal cortex", "result": "2.10±0.39", "unit": "ml × cm^−3"}, {"measurement": "VT/fP", "setting": "TSPO [8]; Parietal cortex", "result": "100.3±20.4", "unit": "ml × cm^−3"}, {"measurement": "VT", "setting": "TSPO [8]; Putamen", "result": "1.98±0.36", "unit": "ml × cm^−3"}, {"measurement": "VT/fP", "setting": "TSPO [8]; Putamen", "result": "94.8±21.2", "unit": "ml × cm^−3"}, {"measurement": "VT", "setting": "TSPO [8]; Temporal cortex", "result": "2.24±0.43", "unit": "ml × cm^−3"}, {"measurement": "VT/fP", "setting": "TSPO [8]; Temporal cortex", "result": "107.4±27.7", "unit": "ml × cm^−3"}, {"measurement": "VT", "setting": "TSPO [8]; Thalamus", "result": "2.37±0.44", "unit": "ml × cm^−3"}, {"measurement": "VT/fP", "setting": "TSPO [8]; Thalamus", "result": "113.6±25.7", "unit": "ml × cm^−3"}, {"measurement": "VT", "setting": "TSPO [8]; [10]", "result": "2.1±0.4", "unit": "ml × cm^−3"}, {"measurement": "VT/fP", "setting": "TSPO [8]; [10]", "result": "100.7±24.0", "unit": "ml × cm^−3"}, {"measurement": "specific binding as part of total uptake", "setting": "TSPO [9]", "result": "greater than 90%"}, {"measurement": "plasma free fraction (fP)", "setting": "plasma free fraction", "result": "2.2±0.6", "unit": "%"}]}
